Rows were chosen to be rich in hits. Some 2.6% of all compounds tested hit in one or more screens of this group.
NadD block: inhibitors of S. aureus NadD, primary screen, biochemical, colorimetric, uHTS | purified NadD enzyme, colorimetric absorbance read-out | inhibition, % at 20 µM | 360,000 compounds, 0.78% hits; in the data active = inhibition above about 26%
STEP inh: STEP phosphatase inhibitors, primary screen, biochemical, fluorescence intensity, uHTS; Tyrosine-protein phosphatase non-receptor type 5 (Homo sapiens), P54829; recombinant STEP, OMFP fluorogenic substrate; inhibition, % at 20 µM; 360,000 compounds, 0.25% hits;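 active = inhibition at 20 µM, scaled per plate between control wells, above about 37%, limit read from the data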
Target sequence (P54829 whole entry, looked up): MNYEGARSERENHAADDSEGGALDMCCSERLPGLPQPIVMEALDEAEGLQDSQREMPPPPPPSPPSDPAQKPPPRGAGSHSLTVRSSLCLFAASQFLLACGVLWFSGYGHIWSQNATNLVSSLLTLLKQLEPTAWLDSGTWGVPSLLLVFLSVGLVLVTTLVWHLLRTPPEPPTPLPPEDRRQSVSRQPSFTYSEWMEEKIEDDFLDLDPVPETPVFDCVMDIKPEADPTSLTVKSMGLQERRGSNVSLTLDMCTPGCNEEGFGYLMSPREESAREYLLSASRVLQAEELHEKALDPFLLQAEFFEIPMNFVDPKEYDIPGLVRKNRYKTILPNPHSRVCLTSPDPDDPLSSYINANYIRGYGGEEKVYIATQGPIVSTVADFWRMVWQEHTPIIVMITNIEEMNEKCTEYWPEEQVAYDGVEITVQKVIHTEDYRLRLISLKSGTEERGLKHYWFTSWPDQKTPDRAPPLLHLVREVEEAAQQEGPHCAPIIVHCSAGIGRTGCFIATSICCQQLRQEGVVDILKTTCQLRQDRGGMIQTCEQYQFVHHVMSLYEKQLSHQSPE
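Measure: Control-normalized % inhibition with plate pattern correction | Test system: STEP phosphatase, cell-free reaction | Medium: pH 6.0 Bis-Tris with DTT and Tween 20 | Technique: Fluorescence, 480/540 nm | Times: Reaction 20 min, ambient temperature | Doses: Single compound dose of 20 µM, 1% DMSO final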
rCAG binder: binders of r(CAG) RNA repeats, primary screen, biochemical, fluorescence | r(CAG) RNA repeat, TO-PRO-1 dye displacement fluorescence | inhibition, % at 3 µM | 370,000 compounds, 1.3% hits | AID 651821, 2012;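 active = inhibition above the plate cutoff, the mean of all test compounds on that plate plus 3 SD, cut at about 35% in these data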;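 also: higher means more dye released from RNA so lower well fluorescence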
LMPTP inh: LMPTP phosphatase inhibitors, primary screen, biochemical, fluorescence intensity, uHTS; Low molecular weight phosphotyrosine protein phosphatase (Homo sapiens), P24666; recombinant LMPTP-A, OMFP fluorogenic substrate; inhibition, % at 20 µM; 360,000 compounds, 0.22% hits; AID 651560, 2012;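 active = compounds that cut the enzyme signal by at least half of the control window in the single-dose screen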
Target sequence (P24666 whole entry, looked up): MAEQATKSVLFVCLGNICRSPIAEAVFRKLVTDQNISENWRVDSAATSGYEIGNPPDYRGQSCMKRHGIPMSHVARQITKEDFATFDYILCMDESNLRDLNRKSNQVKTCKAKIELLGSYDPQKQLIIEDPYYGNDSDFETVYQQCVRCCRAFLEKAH
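Test system – LMPTP-A phosphatase enzyme · Quantity – 0.625 nM LMPTP-A final · Reagent – OMFP substrate, 400 µM final · Dosing – one test concentration per compound, 20 µM, with 3% DMSO overall · Timing – 50 min enzyme reaction at room temperature, protected from light · Detection – fluorescence intensity · Controls – substrate-only low control, DMSO enzyme-plus-substrate high control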
Scp-1 inhibitor: Scp-1 phosphatase inhibitors, primary screen, biochemical, colorimetric, uHTS; inhibition, % at 20 µM; AID 493091, 2011; 340,000 compounds, 0.88% hits; Recombinant Scp1, phosphopeptide, malachite green phosphate absorbance;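 active = inhibition above about 50% at 20 µM, limit read from the data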
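Test system: SCP-1 catalytic domain; Buffer or medium: Acidic Tris acetate buffer with magnesium and detergent; Also added: Phosphorylated 17-residue peptide substrate; Compound: single 20 µM dose, 1% DMSO; Schedule: enzyme reaction 45 min at room temperature, colour 5 min, stabilisation 30 min; Signal: Phosphate-binding colour reagent, absorbance read at 630 nm.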
rCAG binder conf: small molecules binding CAG repeat RNA – biochemical, fluorescence, confirmation; shares compounds with rCAG binder; r(CAG) RNA repeat, TO-PRO-1 dye displacement fluorescence; inhibition, % at 3 µM; 4,300 compounds, 70% hits;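 active = inhibition above a per-plate cutoff, the mean inhibition of sample wells plus 3 SD, cut at about 35% in these data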;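 also: loss of TO-PRO-1 fluorescence as compound displaces dye from 1x1 AA loop RNA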
DNA CAG counter: displacement of TO-PRO-1 from CAG DNA duplex, counter-screen for rCAG RNA repeat binder project, biochemical, fluorescence, TO-PRO-1 dye, d(CAG) DNA oligo; inhibition, % at 3 µM; AID 652068, 2013; d(CAG) DNA oligo TO-PRO-1 dye displacement; 4,300 compounds, 94% hits; shares compounds with rCAG binder;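 active = inhibition above its plate's cutoff, the mean test-well inhibition plus 3 SD, cut at about 4.8% in these data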;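 also: hits displace the dye from DNA and so lower well fluorescence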
DNA CAG DR: inhibitors of DNA CAG/GTC TO-PRO-1 complex, dose response, counter-screen for rCAG RNA repeat binder project, biochemical, fluorescence, TO-PRO-1 dye. shares compounds with rCAG binder. DNA CAG/GTC duplex TO-PRO-1 dye displacement fluorescence. IC50, µM. 250 compounds, 20% hits; in the data active = IC50 below about 10 µM
Of the large screens only hits and unclear results are named; the others gave an inactive call (follow-up assays come after a bar, where shown).

CCCN(CCC)S(=O)(=O)c1ccc(NS(=O)(=O)c2ccc(F)cc2)cc1	rCAG binder 46 | rCAG binder conf 35 | DNA CAG counter 8.4
Cc1ccc(S(=O)(=O)N2[C@@H](c3ccccc3)C(C(=O)O)=CC[C@H]2c2ccc(Cl)cc2)cc1	rCAG binder 58 | rCAG binder conf 72 | DNA CAG counter 34 | DNA CAG DR inactive
COc1cccc(NC(=O)n2ccc3ccc(-c4ccc5ccn(C(=O)Nc6cccc(OC)c6)c5c4)cc32)c1	none (no result: NadD block, STEP inh, LMPTP inh, Scp-1 inhibitor)
Cc1ccc(Cl)cc1N1CCN(C(=O)Cc2c(C(=O)O)[nH]c3ccccc23)CC1	rCAG binder 51 | rCAG binder conf 48 | DNA CAG counter 14
C#CCOCCOCCOCCNc1nc(N2CCN(C(=O)CCCCCCCCCCNC(=O)[C@H](CCCCN)n3cc(C)nn3)CC2)nc(N2CCN(C(=O)CCCCCCCCCCNC(=O)[C@@H]([C@H](C)O)n3cc(C)nn3)CC2)n1	none (no result: rCAG binder)
CCOc1cc(CC(=O)N[C@@H](CC(C)C)c2ccccc2N2CCCCC2)ccc1C(=O)O	rCAG binder 47 | rCAG binder conf 36 | DNA CAG counter 9.8
COc1ccccc1-c1cccc2c3c([nH]c12)[C@@H]1C[C@H]2[C@@H](C(=O)N1CC3)[C@H](C)ON2C	none (no result: NadD block, STEP inh, LMPTP inh, Scp-1 inhibitor)
CCNc1nc(NCC)n2c(SCC(=O)Nc3ccccc3)nnc2n1	none
Cc1nn(-c2ccccc2)c2sc(C(=O)NC3CCCCCC3)cc12	none (no result: NadD block, STEP inh, LMPTP inh, Scp-1 inhibitor)
CNS(=O)(=O)/C=C/c1ccccc1CCNC(=O)OC(C)(C)C	none (no result: NadD block, STEP inh, LMPTP inh, Scp-1 inhibitor)
O=C(Nc1cccc(S(=O)(=O)Nc2ccccc2Cl)c1)c1ccc(N2CCCC2)c([N+](=O)[O-])c1	rCAG binder 61 | rCAG binder conf 44 | DNA CAG counter 21
CNC(=O)C1CC(=O)N(CCc2ccccc2)C(=Nc2ccc(OC)cc2)S1 (centres undefined)	none
CC(C)Cc1csc(NC(=O)c2ccc(F)cc2)c1C(=O)O	rCAG binder 35 | rCAG binder conf inactive | DNA CAG counter inactive
Cc1ccc(C)c(S(=O)(=O)C(C#N)c2nc3ccccc3nc2N2CC(C)OC(C)C2)c1 (centres undefined)	rCAG binder 38 | rCAG binder conf 75 | DNA CAG counter 41
Cc1c(CCC(=O)O)c(=O)oc2cc3occ(-c4ccc(Br)cc4)c3cc12	rCAG binder 37 | rCAG binder conf 62 | DNA CAG counter 24
CCCNC(=O)Cn1c(=O)oc2cc(S(=O)(=O)N3CCCC3)ccc21	none
C=CCn1c(COc2ccccc2)nnc1SCC(=O)Nc1ccc(Oc2ccccc2)cc1	none (no result: NadD block, STEP inh, LMPTP inh, Scp-1 inhibitor)
CN(Cc1ccccc1)C(=O)OCc1cn(Cc2ccc(Cl)cc2)nn1	none (no result: NadD block, STEP inh, LMPTP inh, Scp-1 inhibitor)
CCC(C)CNC(=O)c1cn(C(C)c2ccccc2)nn1 (centres undefined)	none (no result: NadD block, STEP inh, LMPTP inh, Scp-1 inhibitor)
NS(=O)(=O)c1ccc(NS(=O)(=O)c2ccc(NC(=O)c3ccc(-c4ccccc4)cc3)cc2)cc1	rCAG binder 59 | rCAG binder conf 72 | DNA CAG counter 39
C[C@@H]1COc2cccc(NCCO)c2S(=O)(=O)N1	none (no result: NadD block, STEP inh, LMPTP inh, Scp-1 inhibitor)
Cc1noc(NS(=O)(=O)c2ccc(NC(=O)c3ccccc3NS(=O)(=O)c3ccc(F)c(F)c3)cc2)c1C	rCAG binder 76 | rCAG binder conf 69 | DNA CAG counter 30
N#Cc1ccc2nc(-c3ccc(CN4CCC(c5nc6ccccc6[nH]5)CC4)cc3)c(-c3ccccc3)nc2c1	none (no result: NadD block, STEP inh, LMPTP inh, Scp-1 inhibitor)
CCN(CC)c1ccc(-c2nn3c(-c4ccccc4Cl)nnc3s2)cc1	none (no result: NadD block, STEP inh, LMPTP inh, Scp-1 inhibitor)
COc1cc(/C=C2\S/C(=N/S(=O)(=O)Cc3ccccc3)NC2=O)c([N+](=O)[O-])cc1OC	rCAG binder 78 | rCAG binder conf 71 | DNA CAG counter 33
O=C(Nc1cc(S(=O)(=O)N2CCCCC2)ccc1O)c1ccccc1NS(=O)(=O)c1ccc(F)c(F)c1	rCAG binder 85.3 | rCAG binder conf 87.9 | DNA CAG counter 63.7
Cc1ccc2c(c1)c(CC(=O)Nc1ccc(C)c(F)c1)c(C(=O)O)n2C	rCAG binder 49 | rCAG binder conf 44 | DNA CAG counter 13
O=C(N/N=C/c1ccncc1)c1cccs1	none (no result: rCAG binder)
O=C(COc1ccc(Cl)cc1Cl)NCc1ccco1	none
Cc1ccc(S(=O)(=O)N2CCOCC2)cc1C(=O)Nc1ccc(C(N)=O)cc1	none
CC1=C(C#N)C(=O)NC(=O)/C1=C\c1ccc(-c2ccc(C)cc2[N+](=O)[O-])o1	rCAG binder 43 | rCAG binder conf 73 | DNA CAG counter 34 | DNA CAG DR 5.1
c1ccc(-c2ccc(C3=Nn4c(nnc4-c4ccccc4)SC3)cc2)cc1	none (no result: NadD block, STEP inh, LMPTP inh, Scp-1 inhibitor)
CCc1ccccc1NC(=O)C1CCC(=O)N(c2ccc(OC)cc2)C1c1ccc(OC)cc1 (centres undefined)	none (no result: NadD block, STEP inh, LMPTP inh, Scp-1 inhibitor)
Cc1ccc(-c2nnc(SCC(=O)NNC(=S)Nc3ccccc3)n2C2CCCCC2)cc1	none (no result: NadD block, STEP inh, LMPTP inh, Scp-1 inhibitor)
Cc1ccc(S(=O)(=O)N2[C@@H](c3ccc(F)cc3)C(C(=O)O)=CC[C@H]2c2ccc(Cl)cc2)cc1	rCAG binder 78 | rCAG binder conf 69 | DNA CAG counter 31
Cc1ccc(S(=O)(=O)N2[C@@H](c3ccc(Br)cc3)C(C(=O)O)=CC[C@H]2c2ccc(Cl)cc2)cc1	rCAG binder 83 | rCAG binder conf 82 | DNA CAG counter 53
Cc1ccc2c(c1)S/C(=C/c1ccc[n+](C)c1)N2CCO	none
Cc1ccc(Cl)cc1N1CCN(C(=O)Cc2c(C(=O)O)[nH]c3ccc(Cl)cc23)CC1	rCAG binder 74 | rCAG binder conf 84 | DNA CAG counter 55
CCOC1=C/C(=C/c2c(N)n3nc(-c4ccccc4)sc3nc2=O)C=CC1=O	NadD block 43, rCAG binder 49 | rCAG binder conf 59 | DNA CAG counter 25

Assay outcomes: PubChem, several laboratories
